The source made the active and inactive calls.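 The calls were made as follows, unless noted: active = viability at or below 10% of carrier control in both of two separate runs; inconclusive = viability at or below 10% in only one of the two runs; inactive = the rest.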

The nature of assay [1]: Her2 expression decrease, cell viability multiplex – SKBR3 breast tumor cells, AlphaScreen, ATP viability, primary screen (AID 461;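 active = Her2 level under about 52% in both replicate screens, with viability over 70% of control, limit read from the data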;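 as to Her2 level: lower value means less Her2 protein in the cells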;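 as to viability: percent of carrier control wells set as 100% viability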). The settings on record: SKBR3 Her2 protein level, 18-24 h, measured here: SKBR3 viability, ATP luminescence, at 10 µM. For orientation: In Alpha technology, singlet oxygen from a donor bead excites a nearby acceptor bead.
Assay [2] concerns the target Receptor tyrosine-protein kinase erbB-2 (Homo sapiens) (UniProt P04626). The assay is described as above. To be noted: 18-24 h, at 10 µM, stronger effect = lower value.
Assay [3] in a line: reduced viability of SK-BR-3 breast cancer cells – cell-based, 24 h, human, pilot screen (AID 572).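 Also: compound exposure lasted between 18 and 24 h rather than exactly 24 h; 100% = carrier-treated control wells.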 To be noted: SK-BR-3 viability, CellTiter-Glo luminescence, at 10 µM, stronger effect = lower value. On the technique in general: Cellular ATP, detected with luciferase, serves as a proxy for viable cell number.
Assay [4] in a line: HUVEC growth inhibition – cell-based, human, primary screen (AID 575;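 active = viability at or below 30% in both replicate assays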;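 also: 100% = median of untreated cell wells with 0.1% DMSO on each plate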). To be noted: HUVEC proliferation, CellTiter-Glo luminescence, 72 h; at 10 µM; stronger effect = lower value. The method, boiled down:
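material = primary HUVEC, no more than 12 passages | input = 1250 cells per well | controls = vehicle and MePR control wells | measured by = CTG luminescence | times = 72 h compound incubation | format = collagen-coated 384-well format | read-out = % viability vs DMSO wells | doses = single 10 µM dose, 0.1% DMSO, from 5x medium stock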

The nature of assay [5]: H69AR cell proliferation blockers – human, duplicate replicates, primary screen (AID 580;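 active = viability at or under a set limit in both replicates, limit being median viability minus 3 SD, cut at about 48% in these data, passing the limit was not always enough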;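 also: 100% = mean luminescence of untreated wells and 0% = no signal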). To be noted: H69AR lung tumor cells viability, ATP luminescence, 72 h; at 10 µM; stronger effect = lower value.
A short description of assay [6]: MRP1 drug-resistance reversers in H69AR cells – cell-based, doxorubicin co-treatment, pilot screen (AID 601;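 active = viability loss from added drug above about 55%, and viability with drug at most 40%, in both replicates, limit read from the data, passing the limit was not always enough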). To be noted: CellTiter-Glo, 72 h, at 10 µM; for differential viability (reversal): stronger effect = higher value.
A short description of assay [7]: yeast transport mutant growth inhibition pilot in 384-well plates, post-Golgi transport modulator project (AID 636; in the data active = inhibition above about 31%). To be noted: absorbance 615 nm, about 18 h, stronger effect = higher value.
Assay [8] is described as follows: growth suppression of yeast trafficking mutant, preliminary HTS, modulators of trafficking downstream of Golgi apparatus project, 1536-format plate, OD 615 nm (AID 637; in the data active = inhibition above about 30%). To be noted: yeast transport mutant growth, absorbance 615 nm, 18 h; stronger effect = higher value.
Setting [9] is: H69AR cells + 2 uM doxorubicin, measured here: viability with 2 uM doxorubicin, stronger effect = lower value.
The mark [10] stands for this setting: H69AR cells, compound alone cytotoxicity.

Sequence of Receptor tyrosine-protein kinase erbB-2 (Homo sapiens) (P04626 whole entry, looked up): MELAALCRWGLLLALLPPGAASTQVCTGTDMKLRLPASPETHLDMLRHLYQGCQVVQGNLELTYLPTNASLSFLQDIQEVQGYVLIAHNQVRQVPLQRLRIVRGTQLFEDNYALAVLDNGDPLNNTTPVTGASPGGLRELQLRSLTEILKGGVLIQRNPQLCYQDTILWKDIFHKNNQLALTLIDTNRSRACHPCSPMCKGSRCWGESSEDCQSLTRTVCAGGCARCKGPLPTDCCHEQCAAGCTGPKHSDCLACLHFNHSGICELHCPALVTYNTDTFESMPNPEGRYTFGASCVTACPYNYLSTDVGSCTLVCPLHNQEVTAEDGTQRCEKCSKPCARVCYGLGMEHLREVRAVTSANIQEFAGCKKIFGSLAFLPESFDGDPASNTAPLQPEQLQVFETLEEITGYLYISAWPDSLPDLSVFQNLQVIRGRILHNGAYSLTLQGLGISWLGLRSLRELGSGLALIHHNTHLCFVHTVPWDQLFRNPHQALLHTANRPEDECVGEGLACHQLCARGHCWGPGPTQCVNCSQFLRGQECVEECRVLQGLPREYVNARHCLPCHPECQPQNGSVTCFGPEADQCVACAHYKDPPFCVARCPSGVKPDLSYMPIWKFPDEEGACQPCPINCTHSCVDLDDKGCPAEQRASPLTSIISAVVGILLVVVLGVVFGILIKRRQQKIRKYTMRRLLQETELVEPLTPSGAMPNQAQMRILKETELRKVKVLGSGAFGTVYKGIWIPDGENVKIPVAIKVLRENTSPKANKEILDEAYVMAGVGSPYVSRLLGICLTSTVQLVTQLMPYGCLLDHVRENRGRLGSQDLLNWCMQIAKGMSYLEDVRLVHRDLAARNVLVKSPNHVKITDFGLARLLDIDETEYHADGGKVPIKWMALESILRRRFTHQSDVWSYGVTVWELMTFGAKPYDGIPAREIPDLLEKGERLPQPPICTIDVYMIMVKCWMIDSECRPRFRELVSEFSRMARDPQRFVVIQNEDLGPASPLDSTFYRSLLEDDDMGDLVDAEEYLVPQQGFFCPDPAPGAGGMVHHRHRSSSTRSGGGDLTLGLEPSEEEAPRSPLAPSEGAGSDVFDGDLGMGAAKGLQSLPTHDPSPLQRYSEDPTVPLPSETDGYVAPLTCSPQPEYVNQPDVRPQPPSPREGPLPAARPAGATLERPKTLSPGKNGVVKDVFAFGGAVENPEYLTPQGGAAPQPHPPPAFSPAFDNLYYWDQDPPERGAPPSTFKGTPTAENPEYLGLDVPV

As for `Cc1c(C(=O)O)oc2ccc(S(=O)(=O)NCc3ccccc3)cc12`, the viability (in general, a read-out of living cells in per cent, often relative to untreated cells) in assay [1] is 105%; in assay [3] it was 105% (inactive); in assay [4], 113% (inactive); in assay [5] it was 106% (inactive); in assay [6] (setting [9]), 105%; in assay [6] (setting [10]), 106%. Further, in assay [2], the Her2 level is 113% (inactive). Further, in assay [6] (H69AR cells + 2 uM doxorubicin), the differential viability (reversal) was 0.815% (inactive). Moreover, the inhibition – broadly, the change of the read-out against control, counted positive when it falls – in assay [7] was -3.42% (inactive); in assay [8] it was -6.51% (inactive).
With `CN(C(=O)CSc1nc2c(c(=O)[nH]1)CCCC2)C1CCCCC1`, the viability is 95% in assay [1]; 95% (inactive) in assay [3]; 77.1% (inactive) in assay [4]; 93.3% (inactive) in assay [5]; 92.2% in assay [6] (setting [9]); 93.3% in assay [6] (setting [10]). Also, the Her2 level in assay [2] was 105% (inactive). For the same compound, the differential viability (reversal) in assay [6] (H69AR cells + 2 uM doxorubicin) was 1.09% (inactive). Besides, the inhibition in assay [7] was -1.97% (inactive); in assay [8], -8.89% (inactive).
For the compound `C/C(=C\c1cc(C(=O)O)c(C)o1)CO`, the viability in assay [1] is 102%; in assay [3] it was 102% (inactive); in assay [4], 108% (inactive); in assay [5] it was 89.1% (inactive); in assay [6] (setting [9]), 97.2%; in assay [6] (setting [10]) it was 89.1%. In assay [2], the Her2 level was 126% (inactive). Besides, in assay [6] (H69AR cells + 2 uM doxorubicin), the differential viability (reversal) was -8.12% (inactive). For the same compound, the inhibition in assay [7] is -5.13% (inactive); in assay [8] it was -0.33% (inactive).
As to `CCCC(=O)Nc1cccc(NC(=O)CN2CCN(c3ccccc3OC)CC2)c1`, the viability in assay [1] is 98.5%; in assay [3] it was 98.5% (inactive); in assay [4] it was 96.6% (inactive); in assay [5], 82.9% (inactive); in assay [6] (setting [9]), 86.6%; in assay [6] (setting [10]), 82.9%. For the same compound, the Her2 level in assay [2] is 83% (inactive). The differential viability (reversal) in assay [6] (H69AR cells + 2 uM doxorubicin) is -3.71% (inactive). Besides, the figures for the inhibition in assay [7] and in assay [8] were -5.81% (inactive) and -4.92% (inactive), respectively.
`O=C(OCc1nnc(-c2ccccc2)o1)C1=COCCO1`: the viability in assay [1] is 100%; in assay [3] it was 100% (inactive); in assay [4] it was 101% (inactive); in assay [5] it was 92.1% (inactive); in assay [6] (setting [9]), 93%; in assay [6] (setting [10]), 92.1%. Also, the Her2 level in assay [2] was 94% (inactive). Besides, in assay [6] (H69AR cells + 2 uM doxorubicin), the differential viability (reversal) was -0.965% (inactive). Also, the inhibition is -8.67% (inactive) in assay [7] and -1.97% (inactive) in assay [8].
In the case of `CSc1nc(=NC(C)=O)ss1`, the viability in assay [1] is 122%; in assay [3] it was 122% (inactive); in assay [4], 84.7% (inactive); in assay [5], 71.8% (inactive); in assay [6] (setting [9]), 91.8%; in assay [6] (setting [10]) it was 71.8%. The Her2 level in assay [2] was 88.5% (inactive). Besides, the differential viability (reversal) in assay [6] (H69AR cells + 2 uM doxorubicin) was -20% (inactive). Moreover, the inhibition is -6.8% (inactive) in assay [7] and -10% (inactive) in assay [8].
As for `O=c1c2c3nc4ccccc4nc3n(CC3CCCO3)c2ncn1CCc1ccccc1` (stereo not given), the viability in assay [1] is 97%; in assay [3], 97% (inactive); in assay [4], 76.2% (inactive); in assay [5], 70.4% (inactive); in assay [6] (setting [9]), 31.8%; in assay [6] (setting [10]), 70.4%. Also, in assay [2], the Her2 level was 83.5% (inactive). Further, the differential viability (reversal) in assay [6] (H69AR cells + 2 uM doxorubicin) was 38.6% (inactive). Moreover, the inhibition is -6.93% (inactive) in assay [7] and -2.62% (inactive) in assay [8].
In the case of `CCOC(=O)CNC(=O)Nc1ccccc1C(=O)OC`, the viability in assay [1] is 116%; in assay [3], 116% (inactive); in assay [4], 96.7% (inactive); in assay [5], 94.1% (inactive); in assay [6] (setting [9]) it was 85.3%; in assay [6] (setting [10]), 94.1%. The Her2 level in assay [2] was 86.5% (inactive). In addition, the differential viability (reversal) in assay [6] (H69AR cells + 2 uM doxorubicin) is 8.77% (inactive). The inhibition was -2.5% (inactive) in assay [7] and 1.29% (inactive) in assay [8].
Turning to `COc1ccc2c(c1OC)C(=O)N(c1ccc3c(c1)CCC3)C2=O`, the viability was 96.5% in assay [1]; 96.5% (inactive) in assay [3]; 90.3% (inactive) in assay [4]; 107% (inactive) in assay [5]; 94.9% in assay [6] (setting [9]); 107% in assay [6] (setting [10]). In addition, in assay [2], the Her2 level is 100% (inactive). Further, the differential viability (reversal) in assay [6] (H69AR cells + 2 uM doxorubicin) is 12.6% (inactive). Besides, the inhibition is -3.07% (inactive) in assay [7] and 25.7% (inactive) in assay [8].
As for `CC(=O)C1=C(O)C(=O)N(Cc2ccco2)C1c1ccc(F)cc1` (stereo not given), the viability in assay [1] is 102%; in assay [3], 102% (inactive); in assay [4], 123% (inactive); in assay [5] it was 109% (inactive); in assay [6] (setting [9]) it was 100%; in assay [6] (setting [10]), 109%. The Her2 level in assay [2] is 110% (inactive). Moreover, in assay [6] (H69AR cells + 2 uM doxorubicin), the differential viability (reversal) was 8.52% (inactive). Also, the inhibition was 1.07% (inactive) in assay [7] and -5% (inactive) in assay [8].
In the case of `O=C(CCN1C(=O)C2C3C=CC(C3)C2C1=O)Nc1c(F)cc(F)cc1Br` (stereo not given), the viability was 99.5% in assay [1]; 99.5% (inactive) in assay [3]; 90.2% (inactive) in assay [4]; 103% (inactive) in assay [5]; 82.6% in assay [6] (setting [9]); 103% in assay [6] (setting [10]). For the same compound, in assay [2], the Her2 level was 91.5% (inactive). The differential viability (reversal) in assay [6] (H69AR cells + 2 uM doxorubicin) is 20.3% (inactive). The inhibition was 1.08% (inactive) in assay [7] and -4.13% (inactive) in assay [8].
Consider `Cc1ccc(OC(=O)NC2CCS(=O)(=O)C2)cc1C` (stereo not given), for which the viability in assay [1] was 108%; in assay [3], 108% (inactive); in assay [4], 103% (inactive); in assay [5], 95.3% (inactive); in assay [6] (setting [9]), 92.7%; in assay [6] (setting [10]), 95.3%. For the same compound, in assay [2], the Her2 level was 95% (inactive). Moreover, the differential viability (reversal) in assay [6] (H69AR cells + 2 uM doxorubicin) was 2.59% (inactive). In addition, the inhibition in assay [7] is -2.11% (inactive); in assay [8], 6.23% (inactive).
For the compound `CC(=O)c1nnn(-c2nc(N3CCCC3)nc(N(c3ccccc3)c3ccccc3)n2)c1C`, the viability in assay [1] is 87%; in assay [3] it was 87% (inactive); in assay [4], 97.8% (inactive); in assay [5], 82.7% (inactive); in assay [6] (setting [9]), 77%; in assay [6] (setting [10]), 82.7%. In addition, in assay [2], the Her2 level was 76% (inactive). Also, the differential viability (reversal) in assay [6] (H69AR cells + 2 uM doxorubicin) was 5.7% (inactive). In addition, the inhibition in assay [7] was -2.89% (inactive); in assay [8], -3.45% (inactive).
With `COc1ccc(C(=O)N2CCSC2=S)cc1OC`, the viability was 97.5% in assay [1]; 97.5% (inactive) in assay [3]; 89.4% (inactive) in assay [4]; 82.1% (inactive) in assay [5]; 93.6% in assay [6] (setting [9]); 82.1% in assay [6] (setting [10]). In addition, the Her2 level in assay [2] was 96% (inactive). The differential viability (reversal) in assay [6] (H69AR cells + 2 uM doxorubicin) was -11.5% (inactive). Besides, the inhibition in assay [7] is -2.21% (inactive); in assay [8], -1.67% (inactive).
In the case of `CCCCc1cc(=O)oc2cc(C)cc(OC(C)C(=O)O)c12` (stereo not given), the viability in assay [1] is 116%; in assay [3], 116% (inactive); in assay [4], 109% (inactive); in assay [5], 104% (inactive); in assay [6] (setting [9]) it was 95.8%; in assay [6] (setting [10]), 104%. For the same compound, in assay [2], the Her2 level is 115% (inactive). The differential viability (reversal) in assay [6] (H69AR cells + 2 uM doxorubicin) was 8.19% (inactive). The inhibition in assay [7] is -2.3% (inactive); in assay [8], -7.17% (inactive).

The values above are taken from PubChem BioAssay.
